Screening results (PubChem BioAssay)
Shown are actives, neighbours in structure and some others; about 1.8% of the full set was active somewhere.
SENP1 FRET inh: SENP1 (human) catalytic domain inhibition. Q9P0U3. recombinant SENP1 catalytic domain, CyPet-SUMO1-YPet FRET cleavage. AID 624204. inhibition, % at 10 µM. 360,000 compounds, 0.21% hits;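 active = inhibition at least 30% at 10 µM, raw YFP signal under a set limit, fluorescence ratio 0.5 to 1.5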;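 also: 0% = enzyme with DMSO and 100% = no enzyme wells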
Target sequence (Q9P0U3 419-644 limits assumed): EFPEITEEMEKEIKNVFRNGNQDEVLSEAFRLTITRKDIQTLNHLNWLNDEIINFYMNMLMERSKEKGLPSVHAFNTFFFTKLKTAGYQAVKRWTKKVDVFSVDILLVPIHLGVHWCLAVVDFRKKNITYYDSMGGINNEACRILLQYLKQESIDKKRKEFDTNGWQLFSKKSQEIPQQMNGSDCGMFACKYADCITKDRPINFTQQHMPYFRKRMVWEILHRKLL
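Test system: human SENP1 catalytic domain; medium: Tris pH 8 buffer plus EDTA, NaCl, BME, BSA, NP40, catalase; incubation: 50 min reaction at room temperature; technique: FRET, CFP and YFP emission; controls: no-enzyme low control and enzyme-plus-DMSO high control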
CSN deneddyl inh: inhibitors of human CSN-mediated cullin deneddylation | Q92905 | Purified CSN, SCF-Nedd8-OG deneddylation, fluorescence polarization | inhibition, % at 12.5 µM | 360,000 compounds, 0.38% hits | AID 651999;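 active = pattern-corrected inhibition above about 35%, with an unprinted fluorescence ratio check between 0.5 and 1.5, limit read from the data, passing the limit was not always enough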;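 also: 0% = enzyme with substrate and 100% = substrate without enzyme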
Target sequence (Q92905 whole entry, looked up, one chain of several): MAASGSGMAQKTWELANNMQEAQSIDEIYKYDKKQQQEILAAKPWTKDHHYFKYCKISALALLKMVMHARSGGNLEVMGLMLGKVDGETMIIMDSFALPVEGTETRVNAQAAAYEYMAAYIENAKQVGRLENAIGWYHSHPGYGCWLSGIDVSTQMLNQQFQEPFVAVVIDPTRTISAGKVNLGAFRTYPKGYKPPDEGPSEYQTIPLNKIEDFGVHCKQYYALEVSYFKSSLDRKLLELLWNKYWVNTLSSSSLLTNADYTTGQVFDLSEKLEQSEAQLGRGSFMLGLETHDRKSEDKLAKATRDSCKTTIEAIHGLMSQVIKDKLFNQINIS
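Material: human Csn5 produced in HEK293T cells; Input: enzyme 0.24 nM; Reagent: SCFSkp2-Nedd8OG substrate at 10 nM final; Dosing: 12.5 µM compound; Incubation: 90 min reaction at room temperature; Detection: fluorescence polarization of the substrate; Evaluation: % inhibition of substrate cleavage by Csn5; Control set: substrate-only high control, full reaction low control.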
HNF4A DNA FP: change in binding of human HNF4 alpha to DNA; P41235; HNF4a-FITC DNA binding, fluorescence polarization, 1 h; activity change, % at 10 µM; 360,000 compounds, 0.3% hits; in the data active = activity change above about 30%, passing the limit was not always enough
TPT1 inh: inhibitors of Candida albicans tRNA 2'-phosphotransferase TPT1; recombinant caTPT1, FP RNA substrate dephosphorylation; inhibition, % at 5 µM; 300,000 compounds, 0.81% hits; AID 1962;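 active = inhibition above the mean of all tested compounds plus 3 SD, set per screening campaign, cut at about 24% in these data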;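 also: plate controls were DMSO alone for no effect and ferristatin control at 100 nM for full effect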
UBC9 SUMO inh: SUMOylation inhibition. HTRF SUMOylation assay, SAE1/SAE2 + UBC9, in vitro. inhibition, % at 35 µM. 290,000 compounds, 0.36% hits. AID 2006; in the data active = inhibition above about 50%, passing the limit was not always enough
Target sequence (P63279 whole entry, looked up): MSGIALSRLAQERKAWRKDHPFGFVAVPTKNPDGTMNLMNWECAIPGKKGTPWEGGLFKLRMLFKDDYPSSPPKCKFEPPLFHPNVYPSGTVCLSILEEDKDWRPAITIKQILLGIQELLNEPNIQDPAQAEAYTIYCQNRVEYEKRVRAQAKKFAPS
Rpn11 block: Rpn11 (human) deubiquitinase inhibition | O00487 | human 26S proteasome, Ub4-pepOG fluorescence polarization; 20S core pre-blocked with epoxomicin | calls only at 20 µM | 360,000 compounds, 0.59% hits;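 active = inhibition at 20 µM, scaled to each plate's controls, above about 33%, limit read from the data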
Rpn11 confirm: Rpn11 inhibition confirmation, single concentration; 1,900 compounds, 29% hits; shares compounds with Rpn11 block; inhibition, % at 20 µM; purified human 26S proteasome, Ub4-pepOG fluorescence polarization; proteasome pretreated with epoxomicin
MMP-2 counter-1: MMP-2 (human) inhibition counter-screen | recombinant MMP-2, FRET peptide cleavage fluorescence | 1,900 compounds, 4% hits | shares compounds with Rpn11 block | inhibition, % at 20 µM;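 also: human MMP-2 activated beforehand with APMA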
Thrombin inh: thrombin (bovine) inhibition counter-screen; shares compounds with Rpn11 block; bovine thrombin cleavage of Ub4-pepOG, fluorescence polarization; inhibition, % at 20 µM; 1,900 compounds, 13% hits; AID 602333;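 active = mean inhibition at least 40% at 20 µM, or signal 3 deviations below plate average, so some actives read negative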;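 also: plate controls were thrombin with DMSO for no effect and buffer wells lacking thrombin for full effect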
SENP1 inh conf: confirmation of human SENP1 SUMO protease inhibitors; shares compounds with SENP1 FRET inh; recombinant SENP1, CyPet-SUMO1-YPet FRET cleavage; inhibition, % at 10 µM; 520 compounds, 34% hits; in the data active = inhibition mostly above about 35%, no sharp cut-off; inactive = mostly below about 32%;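 also: 0% = enzyme with DMSO and 100% = no enzyme control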
SENP1 kin conf: confirmation of human SENP1 SUMO protease inhibitors, kinetic | shares compounds with SENP1 FRET inh | inhibition, % at 10 µM | 520 compounds, 26% hits | recombinant SENP1, CyPet-SUMO1-YPet FRET kinetic cleavage; in the data active = inhibition mostly above about 32%, no sharp cut-off; inactive = mostly below about 29%;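 also: 0% = DMSO with enzyme and 100% = no enzyme substrate only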
CSN5 deneddyl: validation of inhibitors of human CSN-mediated cullin deneddylation; inhibition, % at 16.6 µM; Csn5 deneddylation of SCF-Nedd8OG, fluorescence polarization, 90 min; shares compounds with CSN deneddyl inh; 540 compounds, 62% hits; in the data active = inhibition above about 50%;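 also: 0% = DMSO with enzyme and 100% = no enzyme wells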
MMP-2 counter-2: blocks human MMP-2 in a CSN deneddylation counter-screen; shares compounds with CSN deneddyl inh; recombinant MMP-2, FRET substrate fluorescence, 60 min; inhibition, % at 16.6 µM; 540 compounds, 33% hits; AID 720655;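 active = corrected plate-normalized z-score of 5 or more, or -5 or less, or inhibition of 15% or more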;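 also: plate controls were DMSO wells with enzyme for no effect and buffer wells lacking MMP-2 for full effect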
Thrombin cntr: blocks bovine thrombin in a CSN deneddylation counter-screen; shares compounds with CSN deneddyl inh; bovine thrombin cleavage of Ub4-pepOG, fluorescence polarization; inhibition, % at 16.6 µM; 540 compounds, 49% hits; AID 720656;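 active = inhibition at or above a set limit, with a fluorescence interference ratio between 0.5 and a set maximum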
Active calls of the source: *; i = inactive; · = no result given; + = active, no number. Rule as the data show it, unless noted: active = inhibition above about 40%; inactive = the rest.

SMILES	SENP1 FRET inh	CSN deneddyl inh	HNF4A DNA FP	TPT1 inh	UBC9 SUMO inh	Rpn11 block	Rpn11 confirm	MMP-2 counter-1	Thrombin inh	CSN5 deneddyl	MMP-2 counter-2	Thrombin cntr	others
O=C(CSc1nnc(-c2ccncc2)n1Cc1ccccc1)NC1CCCc2ccccc21 (stereo not given)	1.0	-10.3	2.5	-6.0	10.7	i	·	·	·	·	·	·
CCc1nnc(NC(=O)CCN2C(=O)/C(=C/c3cc(OC)c(OC)c(OC)c3)SC2=S)s1	48.2*	7.3	21.2	14.8	15.0	+	23.2	-40.6	42.4*	·	·	·	SENP1 inh conf=39.2*;SENP1 kin conf=28.9
O=[N+]([O-])c1cccc(C2CC(c3ccccc3)=NN2c2ccccc2)c1 (stereo not given)	-2.4	-1.6	-3.3	-1.4	8.1	i	·	·	·	·	·	·
S=c1[nH]nc(-c2cc(-c3ccccc3)n[nH]2)n1/N=C/c1ccc(Br)s1	5.4	35.8*	12.2	1.0	·	+	91.4*	4.7	48.8*	82.1*	20.5*	2.3
COc1cc(C2C(C#N)=C(N)Oc3c2oc(CO)cc3=O)ccc1OC(C)C (stereo not given)	-3.2	3.0	-1.8	-1.7	20.9	i	·	·	·	·	·	·
CCN1/C(=C\c2ccc3cc(C)ccc3[n+]2CC)Sc2cc(C)c(C)cc21	49.0	65.6*	106.6*	·	-1.2	+	88.7*	-140.5	144.8*	40.1	19.9*	113.2*
COc1ccc(S(=O)(=O)N(C)C[C@@H]2OCc3cn(nn3)CCCC(=O)N([C@@H](C)CO)C[C@H]2C)cc1	1.5	4.2	2.6	·	·	i	·	·	·	·	·	·
O=C(O)CN1C(=O)/C(=C\c2cc(Br)ccc2OCc2ccc(Cl)cc2Cl)SC1=S	2.3	36.4*	-21.6	-3.0	32.5	+	12.7	10.7	78.6*	33.3	2.0	7.8
CC(=O)c1ccc(N/C=C\C(=O)c2ccc(C)cc2)cc1	-156.0	-3.6	5.3	5.9	12.1	i	·	·	·	·	·	·
O=Cc1ccc(N2N=C(c3ccccc3)CC2c2ccccc2)cc1 (stereo not given)	-26.1	2.7	-2.8	6.9	9.9	i	·	·	·	·	·	·
COc1ccccc1Nc1ncc(C(=O)N2CCN(Cc3ccc(OC)c(OC)c3OC)CC2)c2ccccc12	-2.5	2.7	3.0	-1.4	5.5	i	·	·	·	·	·	·
CCN1/C(=C\C=C2\C(=O)N(c3ccccc3)C(=S)N2C)Sc2ccccc21	34.6*	2.7	7.6	·	12.4	+	-1.8	0.0	-5.4	·	·	·	SENP1 inh conf=-3.4;SENP1 kin conf=0.2
Cc1cccc(-c2nc(C)cc(=O)[nH]2)c1	-1.9	-0.4	0.6	-3.6	26.0	i	·	·	·	·	·	·
COc1ccc(Nc2ccnc3ccccc23)cc1	2.5	-3.9	-0.8	-4.0	-20.8	i	·	·	·	·	·	·
O=C(NCCC(=O)N1CCC2(CC1)NCCc1[nH]cnc12)c1cccc(Cl)c1	3.0	1.7	1.7	-1.7	·	i	·	·	·	·	·	·
COC(=O)c1ccc(COc2ccc(/C=C(\C#N)c3nc4ccccc4[nH]3)cc2OC)o1	-24.2	57.5*	25.6	3.5	24.5	+	126.8*	-150.0	90.2*	-68.5	-5.5	41.3*
COC(=O)c1cc2c(=O)c3ccccc3oc2nc1/C=C/N(C)C	-20.8	77.1*	110.0	·	17.5	+	29.8	-38.9	10.2	94.7*	-1.7	28.2*
CC[n+]1ccccc1/C=C/c1ccc(N(C)C)cc1	87.4*	38.4*	50.4*	·	-7.1	+	83.9*	-91.5	87.6*	64.7*	-73.2*	45.6*
C=CCn1c(N)c(C(=O)NCC2CCCO2)c2nc3ccccc3nc21 (stereo not given)	-22.0	36.0*	4.7	2.7	95.1*	+	-7.0	-35.6	-22.4	101.2*	0.8	-0.4
Cc1cc(C)c2nc(N3C(=O)C(O)=C(C(=O)c4ccco4)C3c3ccco3)sc2c1 (stereo not given)	-78.0	35.0*	-14.6	5.4	11.7	+	33.7	9.9	36.9	·	9.6	-6.4
COc1ccc(CC(=O)NC(C)c2nnc(SCCOc3ccc(OC)cc3)n2C)cc1 (stereo not given)	1.0	0.8	-2.7	-1.4	-0.2	i	·	·	·	·	·	·
O=C(N/N=C/c1ccc(Cl)cc1Cl)c1ccncc1	1.1	9.0	-0.4	3.1	14.0	i	·	·	·	·	·	·
Cc1ccc(S(=O)(=O)Nc2ccccc2-c2ccccc2NS(=O)(=O)c2ccc(C)cc2)cc1	-0.2	2.1	1.1	1.8	-0.7	i	·	·	·	·	·	·
Cc1sc2nc3c4ccccc4c(NCc4ccco4)nn3c(=O)c2c1C	-54.1	63.7*	-0.9	6.4	8.3	+	-0.5	-12.7	-6.1	101.9*	6.6	6.6
CCN1/C(=C/c2ccc3cc(C)cc(C)c3[n+]2CC)Sc2cc(C)ccc21	73.9	81.0*	150.7*	·	-22.5	+	89.0*	-93.4	134.7*	16.0	64.3*	22.8*
COc1ccc(/C=C2\CCCc3c2nc2ccccc2c3C(=O)OCC(=O)c2c(N)n(C)c(=O)n(C)c2=O)cc1	·	·	·	-0.7	27.1	·	·	·	·	·	·	·
COc1cc(/C=C2\SC(=S)N(Nc3ccccc3)C2=O)ccc1O	50.1	45.6*	36.6*	23.6	6.8	+	72.1*	5.9	101.2*	85.3*	-1.1	56.1*
COc1ccc2nc(C)cc(N/N=C/c3ccc(F)cc3)c2c1	-6.1	44.7*	-3.1	1.4	-13.7	+	3.5	-27.4	-41.5	92.5*	15.6*	-10.0
NC(=O)Nc1ccccc1C(=O)Nc1ccc2ccccc2c1	-4.7	-4.5	1.4	1.9	-0.9	i	·	·	·	·	·	·
